Screening results (PubChem BioAssay)
Arrestin-AP2 inh – inhibitors of beta-arrestin/AP2 binding, primary screen, biochemical, GPCR trafficking, flow cytometry; inhibition, % at 10 µM; actives 0.31% (n = 340,000); beta-arrestin 1 C-terminal peptide binding to AP2 beta2-adaptin appendage (human); FITC-arrestin peptide / GST-AP2 beads; AP2 beta2 appendage carries R879A mutation;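 active = inhibition above a set limit, near 3 SD of compounds lacking own fluorescence, cut at about 54% in these data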
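Material – GST-tagged AP2 beta2-adaptin appendage (R879A) on 4 µm glutathione beads · Probe or stimulus – fluorescein-tagged arrestin peptide at 50 nM final · Timing – 12 min plus 1 h, RT · Detection – bead flow cytometry, FITC channel · Read-out basis – inhibition as reduced fluorescein signal on beads, percent · Medium – PBS plus Tween 20 (0.05%) and BSA (0.1%)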
T cell modulator – modulators of CD8 T cell-vesicle binding, primary screen, mouse 2C CD8+ T cells, flow cytometry; 2C CD8+ T cell-vesicle binding; stronger effect = lower value; response (vesicle binding), % at 7 µM; actives 0.068% (n = 330,000); AID 2052, 2009;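 active = response, share of CD8 T cells binding vesicles, and their 90th percentile fluorescence all below set limits, cut at about 80% in these data, passing the limit was not always enough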;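 note: values below 100% mean blocked vesicle binding to the CD8+ T cells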
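incubation = binding step 1.5 h, 37 °C, antibody labelling 20 min, ice | test system = 2C mouse CD8+ T cells | read-out basis = percent CD8+ FL2 mean versus row control | controls = Peptide-free naked vesicles (low) and QL9 vesicles with 0.7% DMSO vehicle (high) | detection = flow cytometry of vesicle-bound cells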
NTR1 ag – agonists of human NTR1, primary screen, imaging, U2OS cells, beta-arrestin-GFP, high content; AID 493036, 2011; Neurotensin receptor type 1 (Homo sapiens), P30989; NTR1-U2OS beta-arrestin-GFP spot imaging, agonist mode; actives 0.17% (n = 330,000); activation, % at 20 µM;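 active = activation at or above 40% of the spot to cytoplasm intensity ratio, with at least 20 cells analyzed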
Target sequence (P30989 whole entry, looked up): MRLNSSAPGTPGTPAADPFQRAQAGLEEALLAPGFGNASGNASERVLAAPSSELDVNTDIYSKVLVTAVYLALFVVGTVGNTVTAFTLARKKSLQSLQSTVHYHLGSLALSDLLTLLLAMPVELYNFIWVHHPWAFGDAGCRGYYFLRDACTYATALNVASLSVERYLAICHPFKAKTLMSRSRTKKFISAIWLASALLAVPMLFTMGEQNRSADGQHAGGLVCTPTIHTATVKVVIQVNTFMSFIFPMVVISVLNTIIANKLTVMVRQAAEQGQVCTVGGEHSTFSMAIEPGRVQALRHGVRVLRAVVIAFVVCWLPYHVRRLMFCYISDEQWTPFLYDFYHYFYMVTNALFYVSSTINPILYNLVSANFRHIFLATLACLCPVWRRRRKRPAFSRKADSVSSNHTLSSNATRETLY
MIN6 prolif – inducers of MIN6 beta-cell proliferation, primary screen, ATP luminescence, uHTS; proliferation, % at 10 µM; actives 0.29% (n = 330,000); AID 2380, 2010; MIN6 cells proliferation, ATPlite luminescence, 48 h; cells starved in 0.2% serum; 100% = growth in 10% serum;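 active = compounds whose signal lies at least 3.5 SD above the mean of all wells on their plate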
V-ATPase pHluor – regulators of yeast V-ATPase proton pumping, primary screen, pHLuorin cytosolic pH fluorescence; S. cerevisiae; response, % at 10 µM; AID 504577, 2011; actives 0.37% (n = 350,000); in the data active = response mostly above about 7.3%, no sharp cut-off; inactive = mostly below about 5.4%; note: actives read high
XiGFP reactiv – activators of inactive X chromosome reactivation, primary screen, imaging, XiGFP fibroblasts, GFP high-content imaging, set 2 | activation, % at 7.58 µM | actives 0.055% (n = 360,000) | XiGFP mouse fibroblasts, % GFP-positive cells imaging, 3 d; cells co-treated with 5-aza-dC sensitizer; scaled so ellipticine positive control = 100% | AID 743238, 2013;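 active = mean normalized replicate activation at least 10% and every replicate at or above 10%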
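System: XiGFP fibroblasts, SV40-immortalized. Medium: DMEM plus 5-aza-dC sensitizer. Doses: single point. Timing: 3 d treatment, 15 min room-temperature fixation. Control set: ellipticine 6 µM.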
Hits are given with their value; i = inactive; nt = not tested or not shown. Hits are enriched below; roughly 0.89% of the tested compounds scored in any of these assays.

SMILES	Arrestin-AP2 inh	T cell modulator	NTR1 ag	MIN6 prolif	V-ATPase pHluor	XiGFP reactiv
CCc1ccccc1NC(=O)CCC(=O)c1cccs1	i	i	i	i	i	i
CCCC1CC(C)(/C(C)=N\NC(N)=S)OC1=O (centres undefined)	56	i	i	i	i	i
COC(=O)C(NNc1ccccc1C)(NC(=O)c1ccc(F)cc1)C(F)(F)F (centres undefined)	i	i	i	i	8.7	nt
c1ccc(-c2csc3ncnc(NCc4ccccn4)c23)cc1	i	i	i	i	22	i
CC(C)NC(=O)N(C)C[C@@H]1Oc2ccc(N(C)C)cc2C(=O)N([C@@H](C)CO)C[C@@H]1C	nt	nt	nt	nt	nt	i
COc1cccc(NC(=O)N[C@@H]2C=C[C@@H](CC(=O)N3CCOCC3)O[C@@H]2CO)c1	nt	nt	nt	nt	nt	i
CCCCNc1ccc2c3c(cccc13)C(=O)N(CCCC)C2=O	i	nt	nt	nt	i	122.9
Cc1cc(C)nc(NC(=O)c2cc(-c3ccc4c(c3)OCO4)nc3ccccc23)c1	i	i	i	i	13.9	i
Cc1ccc(-c2ccc(CN3C(CC(C)C)C(=O)N(Cc4cn(CCC5OCCCO5)nn4)CCS3(=O)=O)cc2)cc1 (centres undefined)	nt	nt	nt	nt	i	i
CNC[C@H]1Oc2ccc(NC(=O)NC(C)C)cc2CC(=O)N(C)C[C@@H]1C	nt	nt	nt	nt	nt	i
C[C@H](CO)N1C[C@H](C)[C@@H](CN(C)Cc2ccc(Oc3ccccc3)cc2)Oc2c(NC(=O)Cc3ccccc3)cccc2C1=O	nt	nt	nt	nt	nt	i
COc1cccc(CNC(=O)C[C@@H]2C=C[C@H](NC(=O)C3CCC3)[C@@H](CO)O2)c1	nt	nt	nt	nt	nt	i
CCCN1[C@@H]2c3ccc(-c4ccccc4OC)c(=O)n3C[C@@H]2[C@@H](CO)[C@@H]1C(=O)OC	nt	nt	nt	nt	nt	i
COc1ccc2cc3c(N)nn(C(=O)C4CCC(C(C)(C)C)CC4)c3nc2c1 (centres undefined)	i	i	42	i	i	i
COC(=O)COc1ccc(S(=O)(=O)NC2CCCCCC2)cc1	i	i	i	i	i	nt
CC(C)CC#Cc1ccc2c(c1)O[C@@H](CN(C)C(=O)Nc1ccccc1F)[C@@H](C)CN([C@H](C)CO)S2(=O)=O	nt	nt	nt	nt	nt	i
CCC(CO)[n+]1c(C)cc(/C=C2\Sc3ccccc3N2Cc2ccccc2)cc1C (centres undefined)	i	i	nt	nt	i	102.7
CCCNC(=O)c1onc(CSc2ccccn2)c1C(=O)NCCC	i	i	i	i	21.6	i
COc1ccc(NC(=O)CCc2ccccc2)cc1S(=O)(=O)N1CCOCC1	i	i	i	i	i	i
CO[C@H]1CN(C)C(=O)c2cc(NC(=O)c3cc(C)on3)ccc2OC[C@@H](C)N(CC2CC2)C[C@@H]1C	nt	nt	nt	nt	nt	i
CC(C)[C@@H]1C(=O)N[C@@H](c2ccccc2)CC=CC[C@@H](C)Oc2ccccc2C(=O)N1C (mixture of isomers)	nt	nt	nt	nt	nt	i
Cc1ccc(-n2ncc3c(N4CCCC(C)C4)ncnc32)c(C)c1 (centres undefined)	i	43	i	i	i	i
O=C(Nc1ccccc1)[C@H]1[C@H](CO)[C@H]2Cn3c(cccc3=O)[C@H]2N1C(=O)C1CCCC1	nt	nt	nt	nt	nt	i
CN1CCc2c(sc(NC(=O)c3ccc(C(=O)c4ccccc4)cc3)c2C(N)=O)C1	i	i	i	i	i	i
COC(=O)C(C(=O)OC)c1ccc(-n2cccc2)cc1	55.9	i	i	i	i	i
SMILES	Arrestin-AP2 inh	T cell modulator	NTR1 ag	MIN6 prolif	V-ATPase pHluor	XiGFP reactiv
Cc1ccc(S(=O)(=O)Nc2cccc3c2O[C@H](CN(C)S(=O)(=O)c2ccccc2)[C@@H](C)CN([C@@H](C)CO)C3=O)cc1	nt	nt	nt	nt	nt	i
CCOC(=O)Cn1c(=NC(=O)C2COc3ccccc3O2)sc2cc(S(N)(=O)=O)ccc21 (centres undefined)	i	i	i	i	i	i
CCn1ncc(C(=O)Nc2ccc([N+](=O)[O-])cc2OC)c1C	i	i	i	i	i	i
CN(Cc1nc(CCc2ccccc2)no1)Cc1cccs1	i	i	i	i	i	40
O=C(N/N=C/c1sc(N2CCOCC2)nc1-c1ccccc1)c1ccc(O)cc1	nt	i	i	i	i	i
C=CCN1C(=O)[C@@H]2Cc3c([nH]c4ccccc34)C(c3cc(OC)c(OC)c(OC)c3)N2C1=S (some centres undefined)	i	i	i	i	i	91
Cc1ccc(SCC(=O)NCCSC(C)(C)C)cc1	i	i	i	i	19	nt
CC(C)N(CCNC(=O)c1nn(Cc2ccccc2)c(=O)c2ccccc12)C(C)C	i	0.0	i	i	i	i
C[C@@H]1CN([C@H](C)CO)C(=O)c2cccc(NS(=O)(=O)c3ccccc3)c2O[C@@H]1CN(C)C(=O)Nc1ccc(C(F)(F)F)cc1	nt	nt	nt	nt	nt	i
CC(C)c1nc2sc3c(NCc4ccccc4)ncnc3c2c2c1COC(C)(C)C2	i	i	i	i	i	nt
COCCN1C(=O)C(=O)/C(=C(/O)c2cccc(OC)c2)C1c1ccc(C)o1 (centres undefined)	i	75	i	i	i	nt
O=c1c2ccccc2sn1-c1ccccc1	i	i	i	i	i	nt
CO[C@H]1CN(C)C(=O)c2cc(NC(=O)CC(F)(F)F)ccc2OC[C@@H](C)N(C(=O)c2ccccc2F)C[C@H]1C	nt	nt	nt	nt	nt	i
COc1ccc(O)c(/C=N/c2nc3ccccc3n2C)c1	i	i	i	i	12	i
CCCC(=O)N1CC2(C1)CN(Cc1ccc(Cl)cc1)[C@H](CO)c1[nH]c3cc(OC)ccc3c12	nt	nt	nt	nt	nt	i
C[C@@H]1CN([C@H](C)CO)C(=O)Cc2cc(NC(=O)c3ccncc3)ccc2O[C@H]1CN(C)S(=O)(=O)c1ccc(F)cc1	nt	nt	nt	nt	nt	i
CCOC(=O)C1=C(COC(=O)CNC(=O)c2ccc(C)cc2)NC(=O)NC1C (centres undefined)	i	i	i	i	i	i
COc1ccc(S(=O)(=O)N2CCN(c3ccccc3)CC2)cc1OC	i	nt	nt	nt	i	i
O=[N+]([O-])c1c(Nc2ccccn2)cc(Cl)c2nonc12	i	i	i	i	33.0	i
N#Cc1c(-c2ccccc2F)cc(C2CC2)nc1SCC(=O)c1cccs1	i	i	i	i	i	60
CSc1nc2ccc(NC(=O)c3nn(C(C)C)c(=O)c4ccccc34)cc2s1	i	i	i	8.2	i	i
CCc1ccc(OCc2ccc(C(=O)NCc3ccccn3)o2)cc1	i	i	i	i	i	nt
CC(=O)Nc1ccc(NC(=O)CCCc2c[nH]c3ccccc23)cc1	i	i	i	i	i	i
